Reference: ChEMBL document CHEMBL1165943, “Design and synthesis of new anticancer pyrimidines with multiple-kinase inhibitory effect” (Bioorg Med Chem, 2010)
Active and inactive are the calls of the source. No cut-off for these calls is given here.

What was measured:
[1] = tested on: UACC-62; assay: Growth inhibition of human UACC62 cells after 48 hrs by sulforhodamine B assay; type: functional, cell-based; details: UACC-62, 48 h
Method in brief: (§1)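 Cells grown in RPMI 1640 with 5% FBS and 2 mM L-glutamine, seeded at 5,000–40,000 cells/well according to doubling time. After 24 h, time-zero plates are TCA-fixed. Five concentrations (10-fold or ½log dilutions, DMSO stocks) are applied for 48 h at 37 °C, 5% CO₂. Cells are TCA-fixed, SRB-stained and read at 515 nm. IC₅₀ is taken from [(Ti−Tz)/(C−Tz)]×100 = 50.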

[2] = tested on: ACHN; assay: Growth inhibition of human ACHN cells after 48 hrs by sulforhodamine B assay; type: functional, cell-based
Method in brief: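 Five-dose SRB assay. Cells in RPMI 1640 with 5% FBS and 2 mM L-glutamine were seeded at 5,000–40,000 cells/well, with a TCA-fixed time-zero plate (Tz) taken at 24 h. Compound stocks were in DMSO, serially diluted 10-fold or ½-log to five concentrations, and incubated 48 h at 37 °C. Plates were stained with SRB and read at 515 nm. IC₅₀ was taken where [(Ti−Tz)/(C−Tz)]×100 = 50.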

[3] = tested on: DU-145; assay: Growth inhibition of human DU145 cells after 48 hrs by sulforhodamine B assay; type: functional, cell-based; details: for CC50: read-out: LC50 (the source's name); method in brief: as §1
[4] = tested on: K562; assay: Cytotoxicity against human K562 cells assessed as cell growth at 0.001 uM after 48 hrs by sulforhodamine B assay; type: functional; details: K562, 48 h, read-out: Activity
[5] = tested on: LOX IMVI; assay: Cytotoxicity against human LOXIMVI cells assessed as cell growth at 0.001 uM after 48 hrs by sulforhodamine B assay; type: functional; details: read-out: Activity
[6] = tested on: DU-145; assay: Cytotoxicity against human DU145 cells assessed as cell growth at 0.001 uM after 48 hrs by sulforhodamine B assay; type: functional; details: DU-145, 48 h, read-out: Activity
[7] = tested on: MDA-MB-468; assay: Cytotoxicity against human MDA-MB-468 cells assessed as cell growth at 0.01 uM after 48 hrs by sulforhodamine B assay; type: functional; details: MDA-MB-468, 48 h, read-out: Activity
[8] = tested on: MDA-MB-435; assay: Cytotoxicity against human MDA-MB-435 cells assessed as cell growth at 100 nM after 48 hrs by sulforhodamine B assay; type: functional; details: MDA-MB-435, 48 h, read-out: Activity
[9] = tested on: SW-620; assay: Cytotoxicity against human SW620 cells assessed as cell growth at 10 uM after 48 hrs by sulforhodamine B assay; type: functional; details: SW-620, 48 h, read-out: Activity
[10] = tested on: LOX IMVI; assay: Cytotoxicity against human LOXIMVI cells assessed as cell growth at 10 uM after 48 hrs by sulforhodamine B assay; type: functional; details: read-out: Activity
[11] = tested on: Malme-3M; assay: Cytotoxicity against human MALME-3M cells assessed as cell growth at 10 uM after 48 hrs by sulforhodamine B assay; type: functional; details: read-out: Activity
[12] = tested on: EKVX; assay: Cytotoxicity against human EKVX cells assessed as cell growth at 0.01 uM after 48 hrs by sulforhodamine B assay; type: functional; details: read-out: Activity
[13] = tested on: HCT-15; assay: Cytotoxicity against human HCT15 cells assessed as cell growth at 0.01 uM after 48 hrs by sulforhodamine B assay; type: functional; details: HCT-15, 48 h, read-out: Activity
[14] = tested on: LOX IMVI; assay: Cytotoxicity against human LOXIMVI cells assessed as cell growth at 0.01 uM after 48 hrs by sulforhodamine B assay; type: functional; details: read-out: Activity
[15] = tested on: DU-145; assay: Cytotoxicity against human DU145 cells assessed as cell growth at 100 nM after 48 hrs by sulforhodamine B assay; type: functional; details: DU-145, 48 h, read-out: Activity
[16] = tested on: OVCAR-5; assay: Cytotoxicity against human OVCAR5 cells assessed as cell growth at 10 uM after 48 hrs by sulforhodamine B assay; type: functional; details: OVCAR-5, 48 h, read-out: Activity
[17] = tested on: OVCAR-8; assay: Cytotoxicity against human OVCAR8 cells assessed as cell growth at 10 uM after 48 hrs by sulforhodamine B assay; type: functional; details: OVCAR-8, 48 h, read-out: Activity
[18] = tested on: T47D; assay: Cytotoxicity against human T47D cells assessed as cell growth at 10 uM after 48 hrs by sulforhodamine B assay; type: functional; details: read-out: Activity
[19] = tested on: BT-549; assay: Cytotoxicity against human BT549 cells assessed as cell growth at 100 nM after 48 hrs by sulforhodamine B assay; type: functional; details: BT-549, 48 h, read-out: Activity
Method in brief: (§2)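 Cells grown in RPMI 1640 with 5% FBS and 2 mM L-glutamine, seeded at 5,000–40,000 cells/well by doubling time. Time-zero plates TCA-fixed after 24 h. Five concentrations (10-fold or half-log dilutions from DMSO stock) added; 48 h at 37 °C, 5% CO2. Cold TCA fixation (final 10%, 60 min, 4 °C), 0.4% SRB stain, dye solubilized in 10 mM trizma base, A515.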

[20] = tested on: K562; assay: Cytotoxicity against human K562 cells assessed as cell growth at 1 uM after 48 hrs by sulforhodamine B assay; type: functional; details: K562, 48 h, read-out: Activity
[21] = tested on: EKVX; assay: Cytotoxicity against human EKVX cells assessed as cell growth at 1 uM after 48 hrs by sulforhodamine B assay; type: functional; details: read-out: Activity
[22] = tested on: NCI-H460; assay: Cytotoxicity against human NCI-H460 cells assessed as cell growth at 1 uM after 48 hrs by sulforhodamine B assay; type: functional; details: NCI-H460, 48 h, read-out: Activity
[23] = tested on: SW-620; assay: Cytotoxicity against human SW620 cells assessed as cell growth at 1 uM after 48 hrs by sulforhodamine B assay; type: functional; details: SW-620, 48 h, read-out: Activity
[24] = tested on: CAKI-1; assay: Cytotoxicity against human Caki1 cells assessed as cell growth at 0.01 uM after 48 hrs by sulforhodamine B assay; type: functional; details: CAKI-1, 48 h, read-out: Activity; method in brief: as §2
[25] = tested on: SN12C; assay: Cytotoxicity against human SN12C cells assessed as cell growth at 0.01 uM after 48 hrs by sulforhodamine B assay; type: functional; details: read-out: Activity
[26] = tested on: K562; assay: Growth inhibition of human K562 cells after 48 hrs by sulforhodamine B assay; type: functional, cell-based; details: for CC50: read-out: LC50 (the source's name); method in brief: as §1
[27] = tested on: MDA-MB-231; assay: Cytotoxicity against human MDA-MB-231 cells assessed as cell growth at 1 uM after 48 hrs by sulforhodamine B assay; type: functional; details: MDA-MB-231, 48 h, read-out: Activity
[28] = tested on: COLO 205; assay: Cytotoxicity against human COLO205 cells assessed as cell growth at 10 uM after 48 hrs by sulforhodamine B assay; type: functional; details: COLO 205, 48 h, read-out: Activity; method in brief: as §2
[29] = tested on: SF-539; assay: Growth inhibition of human SF539 cells after 48 hrs by sulforhodamine B assay; type: functional, cell-based; details: for CC50: read-out: LC50 (the source's name); method in brief: as §1
[30] = tested on: LOX IMVI; assay: Growth inhibition of human LOXIMVI cells after 48 hrs by sulforhodamine B assay; type: functional, cell-based; details: for CC50: read-out: LC50 (the source's name); method in brief: as §1

## CC(=O)c1ccccc1-c1ccc(-c2ccnc(NC(=O)Nc3cc(N4CCOCC4)cc(C(F)(F)F)c3)n2)cn1
[1]
  GI50: > 100 µM
  IC50: > 100 µM
  LC50 (concentration causing 50% net cell kill): > 100 µM
  TGI: > 100 µM
[2]
  GI50: > 100 µM
  IC50: 6.89 µM
  LC50 (50% lethal concentration): > 100 µM
  TGI: > 100 µM
[3]; Homo sapiens, DU-145, 48 h
  TGI: > 100 µM
  CC50: > 100 µM
[3]; du-145
  IC50: Not Active
[4]
  growth at 0.001 µM: 81%
[5]
  growth at 0.001 µM: 104%
[6]
  growth at 0.001 µM: 100%
[7]
  growth at 0.01 µM: 105%
[8]
  growth at 0.1 µM: 92%
[9]
  growth at 10 µM: 102%
[10]
  growth at 10 µM: 93%
[11]
  growth at 10 µM: 61%
[12]
  growth at 0.01 µM: 94%
[13]
  growth at 0.01 µM: 98%
[14]
  growth at 0.01 µM: 106%
[15]
  growth at 0.1 µM: 77%
[16]
  growth at 10 µM: 118%
[17]
  growth at 10 µM: 53%
[18]
  growth at 10 µM: 66%
[19]
  growth at 0.1 µM: 74%
[20]
  growth at 1 µM: 79%
[21]
  growth at 1 µM: 63%
[22]
  growth at 1 µM: 61%
[23]
  growth at 1 µM: 84%
[24]
  growth at 0.01 µM: 92%
[25]
  growth at 0.01 µM: 88%
[26]; K562, 48 h
  GI50: > 100 µM
  IC50: > 100 µM
  TGI: > 100 µM
  CC50: > 100 µM
[27]
  growth at 1 µM: 35%
[28]
  growth at 10 µM: 115%
[29]; Homo sapiens, SF-539, 48 h
  TGI: > 100 µM
  CC50: > 100 µM
[29]; sf-539
  IC50: Not Active
[30]
  GI50: 34.9 µM
  IC50: > 100 µM
  TGI: > 100 µM
  CC50: > 100 µM

## CC(=O)Nc1cccc(-c2ccc(-c3ccnc(NC(=O)Nc4cc(C(F)(F)F)cc(C(F)(F)F)c4)n3)cn2)c1.Cl
[1]
  GI50: 2.86 µM
  IC50: 2.86 µM
  LC50 (concentration causing 50% net cell kill): 35.7 µM
  TGI: 12.7 µM
[2]
  GI50: 3.83 µM
  IC50: 3.83 µM
  LC50 (50% lethal concentration): 47.1 µM
  TGI: 15.5 µM
[3]; Homo sapiens, DU-145, 48 h
  GI50: 6.57 µM
  TGI: 19.6 µM
  CC50: 47 µM
[3]; Homo sapiens, DU-145, 48 h, read-out: IC50
  IC50: 6.57 µM
[4]
  growth at 0.001 µM: 93%
[5]
  growth at 0.001 µM: 95%
[6]
  growth at 0.001 µM: 112%
[7]
  growth at 0.01 µM: 86%
[8]
  growth at 0.1 µM: 89%
[9]
  growth at 10 µM: 41%
[10]
  growth at 10 µM: 4%
[11]
  growth at 10 µM: -49%
[12]
  growth at 0.01 µM: 79%
[13]
  growth at 0.01 µM: 91%
[14]
  growth at 0.01 µM: 86%
[15]
  growth at 0.1 µM: 102%
[16]
  growth at 10 µM: -96%
[17]
  growth at 10 µM: -84%
[18]
  growth at 10 µM: -14%
[19]
  growth at 0.1 µM: 87%
[20]
  growth at 1 µM: -1%
[21]
  growth at 1 µM: -20%
[22]
  growth at 1 µM: -14%
[23]
  growth at 1 µM: -33%
[24]
  growth at 0.01 µM: 104%
[25]
  growth at 0.01 µM: 96%
[26]
  TGI: inactive
[26]; K562, 48 h
  GI50: 1.87 µM
  IC50: 1.87 µM
  CC50: > 100 µM
[27]
  growth at 1 µM: 30%
[28]
  growth at 10 µM: 3%
[29]; Homo sapiens, SF-539, 48 h
  GI50: 5.48 µM
  TGI: 18.9 µM
  CC50: 44.3 µM
[29]; Homo sapiens, SF-539, 48 h, read-out: IC50
  IC50: 5.48 µM
[30]
  GI50: 1.79 µM
  IC50: 1.79 µM
  TGI: inactive
  CC50: > 100 µM
